The source of these data is ChEMBL document CHEMBL1152805, “Dual inhibitors of phosphodiesterase-4 and serotonin reuptake” (J Med Chem, 2009).

Data set [1] can be described thus: Metabolic stability in mouse liver microsomes assessed as half life at 40 uM after 60 mins by HPLC in presence of NADPH. Type of data set: ADME, Microsome. Conditions: 1 h. The procedure, abridged: (§1)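 Liver microsomes (0.5 mg protein) in potassium phosphate buffer, pH 7.4, with an NADPH-generating system (NADP+, glucose-6-phosphate, G6P dehydrogenase), DETAPAC and MgCl2. Test compound added at 40 µM and incubated at 37 °C with shaking. Samples stopped with CH2Cl2/2-propanol at 0, 10, 25, 40 and 60 min. Substrate loss measured by HPLC and half-life calculated.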
A general note: Liver microsomes are vesicles of endoplasmic reticulum, rich in cytochrome P450 enzymes.

In data set [2] the test system is Mus musculus. Kind of data set: Antidepressant activity in BALB/c mouse assessed as decrease in immobility duration at 1 mg/kg, ip administered 23 hrs, 5 hrs and 1 hr prior to test measured after 4 weeks by forced swimming test. It is filed as functional, organism-based. Details: dose 1 mg/kg. The procedure, abridged: (§2)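 Male Balb/c mice (22.4 ± 0.1 g), second session run 4 weeks after the first. Drug in 0.9% saline with 5% DMSO (vehicle alone as control), given i.p. 23, 5 and 1 hr before the forced-swim test, with no pretest training. Each mouse was placed 6 min in a water-filled cylinder (23 ± 1°C) and immobility duration recorded. n = 10–11; one-way ANOVA with Dunnett's test.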

For data set [3], the system named is Mus musculus. Kind of data set: Antidepressant activity in ICR mouse assessed as decrease in immobility duration at 1 umol/kg, ip administered 30 mins prior to test by forced swimming test. It is filed as functional, organism-based. The procedure, abridged:
(§3)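 Male ICR mice (26.2 ± 0.3 g), 12 h light cycle. Drug in 0.9% saline with 5% DMSO, given i.p. 30 min before the forced-swim test. Lower doses were tested first, then higher doses 1 week later after re-randomization. Swim pretest on 2 successive days, test 24 h later: 6 min in a cylinder with 28 cm of water at 23 ± 1°C, recording immobility. n = 9–11; ANOVA with Dunnett's test.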

In data set [4] the test system is Mus musculus. In words: Antidepressant activity in ICR mouse assessed as decrease in immobility duration at 5 umol/kg, ip administered 30 mins prior to test after 1 week by forced swimming test. It is filed as functional, organism-based. The procedure, abridged:
as §3

The next data set relates to Liver microsomes. In words: Metabolic stability in human liver microsomes assessed as half life after 60 mins by HPLC in presence of NADPH. Type of data set: ADME, Microsome. Conditions: 1 h. In outline: as §1
For data set [5], the target named is 3',5'-cyclic-AMP phosphodiesterase 4A (Homo sapiens, UniProt P27815). Kind of data set: Inhibition of human recombinant PDE4A1 assessed as inhibition of cAMP hydrolysis.
The target in data set [6] is 3',5'-cyclic-AMP phosphodiesterase 4B (Homo sapiens, UniProt Q07343). Kind of data set: Inhibition of human recombinant PDE4B3 assessed as inhibition of cAMP hydrolysis.
Data set [7] has as its system Mus musculus. Kind of data set: Antidepressant activity in ICR mouse assessed as decrease in immobility duration at 0.5 umol/kg, ip administered 30 mins prior to test by forced swimming test. Type of data set: functional, organism-based. In outline: as §3
Data set [8] deals with Mus musculus. Kind of data set: Antidepressant activity in BALB/c mouse assessed as decrease in immobility duration at 37.4 umol/kg, ip administered 23 hrs, 5 hrs and 1 hr prior to test measured after 4 weeks by forced swimming test. Type of data set: functional, organism-based. In outline:
as §2

Data set [9] has as its system Mus musculus. In words: Antidepressant activity in ICR mouse assessed as decrease in immobility duration at 10 umol/kg, ip administered 30 mins prior to test after 1 week by forced swimming test. It is filed as functional, organism-based. The procedure, abridged:
as §3

The target in data set [10] is T1, Sodium-dependent dopamine transporter (Homo sapiens, UniProt Q01959). Kind of data set: Displacement of [3H]dopamine from human recombinant DAT expressed in HEK293 cells by scintillation counting. Type of data set: cell-based. In outline: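 Suspended HEK-hDAT cells preincubated 10 min at 25 °C with test compound in Krebs-HEPES buffer. [3H]dopamine then added (20 nM final) for 10 min. Uptake stopped by filtration onto polyethylenimine-soaked GF/C filters, and radioactivity counted. Specific uptake defined with 5 µM mazindol. Triplicates, 3–4 experiments; Ki by Cheng-Prusoff.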

The test system of data set [11] is Mus musculus. In words: Antidepressant activity in ICR mouse assessed as decrease in immobility duration at 65 umol/kg, ip administered 30 mins prior to test by forced swimming test. Type of data set: functional, organism-based.
The test system of data set [12] is Mus musculus. Kind of data set: Antidepressant activity in ICR mouse assessed as decrease in immobility duration at 40 mg/kg, ip by forced swimming test. It is filed as functional, organism-based. Details: dose 40 mg/kg.
In data set [13] the test system is Mus musculus. In words: Antidepressant activity in BALB/c mouse assessed as decrease in immobility duration at 32.3 umol/kg, ip administered 23 hrs, 5 hrs and 1 hr prior to test measured after 4 weeks by forced swimming test. It is filed as functional, organism-based. The procedure, abridged: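 Male Balb/c mice received subchronic i.p. dosing at 23, 5 and 1 hr before the forced-swim test, with no pretest training. This session ran 4 weeks after the acute session. Vehicle was saline with 5% DMSO. The swim lasted 6 min in a cylinder of water 28 cm deep at 23 ± 1°C, scoring immobility duration. n = 10–11. One-way ANOVA with Dunnett's test.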

The subject of data set [14] is Mus musculus. In words: Antidepressant activity in BALB/c mouse assessed as decrease in immobility duration at 20 mg/kg, ip administered 30 mins prior to test by forced swimming test. Type of data set: functional, organism-based. Details: dose 20 mg/kg. In outline:
(§4)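 Acute dosing in male Balb/c mice (22.4 ± 0.1 g), i.p. 30 min before the forced-swim test. Vehicle was saline with 5% DMSO. Pretest swims were given on two successive days, then the test 24 h later. Each swim lasted 6 min in a cylinder of water 28 cm deep at 23 ± 1°C, scoring immobility (upright floating). n = 10–11. One-way ANOVA with Dunnett's test.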

The test system of data set [15] is Mus musculus. Kind of data set: Antidepressant activity in ICR mouse assessed as decrease in immobility duration at 0.5 mg/kg, ip once a day for 8 days by forced swimming test. It is filed as functional, organism-based. Details: dose 0.5 mg/kg.
In data set [16] the test system is Mus musculus. Kind of data set: Antidepressant activity in ICR mouse assessed as decrease in immobility duration at 0.5 mg/kg, ip by forced swimming test. Details: dose 0.5 mg/kg. Type of data set: functional, organism-based.
The test system of data set [17] is Mus musculus. Kind of data set: Antidepressant activity in BALB/c mouse assessed as decrease in immobility duration at 37.4 umol/kg, ip administered 30 mins prior to test by forced swimming test. Type of data set: functional, organism-based. In outline: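 Acute dosing in male Balb/c mice (22.4 ± 0.1 g). Drug in 0.9% saline with 5% DMSO, given i.p. 30 min before the forced-swim test. Swim pretest once daily on 2 successive days, then test 24 h later. Each session was 6 min in a cylinder filled to 28 cm with water at 23 ± 1°C, scoring immobility duration. n = 10–11; ANOVA with Dunnett's test.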

Data set [18] has as its system Mus musculus. In words: Antidepressant activity in BALB/c mouse assessed as decrease in immobility duration at 35.5 umol/kg, ip administered 30 mins prior to test by forced swimming test. It is filed as functional, organism-based. In outline: as §4
For data set [19], the target named is T1, Sodium-dependent dopamine transporter. Kind of data set: Displacement of [125I]RTI-55 from human recombinant DAT expressed in HEK293 cells by scintillation counting. Type of data set: cell-based.
For data set [20], the target named is T2, Sodium-dependent noradrenaline transporter (Homo sapiens, UniProt P23975). Kind of data set: Displacement of [3H]norepinephrine from human recombinant NET expressed in HEK293 cells by scintillation counting. Type of data set: cell-based. On the technique in general: Displacement assays read how much labelled ligand stays bound in the presence of the test substance.

Data set [21] addresses 3',5'-cyclic-AMP phosphodiesterase 4D (Homo sapiens, UniProt Q08499). In words: Inhibition of human recombinant PDE4D3.
The target in data set [22] is T2, Sodium-dependent noradrenaline transporter. Kind of data set: Displacement of [125I]RTI-55 from human recombinant NET expressed in HEK293 cells by scintillation counting. It is filed as cell-based.
For data set [23], the target named is T3, Sodium-dependent serotonin transporter (Homo sapiens, UniProt P31645). Kind of data set: biochemical. Type of data set: cell-based, HEK293.
Data set [24] deals with T3, Sodium-dependent serotonin transporter. It is filed as cell-based, HEK293.

For orientation: Ki means a measure of affinity in units of concentration, obtained from inhibition or displacement. As usually defined, the IC50 is the concentration at which inhibition is half-maximal.

Activity calls are given as the source filed them. The rule behind the calls is not given here.

T1 sequence (Q01959 whole entry): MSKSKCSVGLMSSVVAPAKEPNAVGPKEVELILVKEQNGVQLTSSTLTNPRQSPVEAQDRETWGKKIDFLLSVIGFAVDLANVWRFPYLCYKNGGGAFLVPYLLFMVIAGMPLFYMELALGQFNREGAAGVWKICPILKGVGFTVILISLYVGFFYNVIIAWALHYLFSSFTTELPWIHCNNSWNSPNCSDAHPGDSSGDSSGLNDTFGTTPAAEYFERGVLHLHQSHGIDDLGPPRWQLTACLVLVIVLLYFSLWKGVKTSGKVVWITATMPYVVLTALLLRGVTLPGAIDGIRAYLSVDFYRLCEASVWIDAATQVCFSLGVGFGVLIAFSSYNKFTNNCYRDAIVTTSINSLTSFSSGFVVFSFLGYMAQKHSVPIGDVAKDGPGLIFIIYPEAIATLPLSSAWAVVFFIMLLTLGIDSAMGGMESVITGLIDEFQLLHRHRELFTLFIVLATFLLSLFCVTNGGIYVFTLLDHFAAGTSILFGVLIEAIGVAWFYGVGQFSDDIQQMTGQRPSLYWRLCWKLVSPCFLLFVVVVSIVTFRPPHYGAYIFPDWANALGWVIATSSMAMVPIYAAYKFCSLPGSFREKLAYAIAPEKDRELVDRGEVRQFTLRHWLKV
Chain of 3',5'-cyclic-AMP phosphodiesterase 4A (P27815 whole entry): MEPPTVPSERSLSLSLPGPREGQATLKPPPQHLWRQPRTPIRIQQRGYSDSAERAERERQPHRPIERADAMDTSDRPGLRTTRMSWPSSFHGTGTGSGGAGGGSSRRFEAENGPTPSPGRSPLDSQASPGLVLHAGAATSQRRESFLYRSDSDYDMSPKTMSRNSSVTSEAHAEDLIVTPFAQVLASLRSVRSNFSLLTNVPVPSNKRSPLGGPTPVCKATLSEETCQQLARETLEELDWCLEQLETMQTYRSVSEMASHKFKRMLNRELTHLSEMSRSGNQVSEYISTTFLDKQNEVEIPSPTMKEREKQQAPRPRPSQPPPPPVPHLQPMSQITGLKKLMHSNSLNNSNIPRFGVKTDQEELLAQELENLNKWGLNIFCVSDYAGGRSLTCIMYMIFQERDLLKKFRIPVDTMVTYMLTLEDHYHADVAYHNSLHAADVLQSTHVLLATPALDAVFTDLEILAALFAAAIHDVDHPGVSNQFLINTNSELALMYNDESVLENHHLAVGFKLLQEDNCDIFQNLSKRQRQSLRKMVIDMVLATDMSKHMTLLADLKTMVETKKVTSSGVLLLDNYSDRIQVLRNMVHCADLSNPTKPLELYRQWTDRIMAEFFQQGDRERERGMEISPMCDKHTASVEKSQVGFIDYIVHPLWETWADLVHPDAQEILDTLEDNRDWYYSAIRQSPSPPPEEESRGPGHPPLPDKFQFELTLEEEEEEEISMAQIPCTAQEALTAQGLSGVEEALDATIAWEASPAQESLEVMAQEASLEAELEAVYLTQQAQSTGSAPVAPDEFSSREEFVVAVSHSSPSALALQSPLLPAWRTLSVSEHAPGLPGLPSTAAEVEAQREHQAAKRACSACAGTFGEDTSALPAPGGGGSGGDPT
T3 sequence (P31645 whole entry): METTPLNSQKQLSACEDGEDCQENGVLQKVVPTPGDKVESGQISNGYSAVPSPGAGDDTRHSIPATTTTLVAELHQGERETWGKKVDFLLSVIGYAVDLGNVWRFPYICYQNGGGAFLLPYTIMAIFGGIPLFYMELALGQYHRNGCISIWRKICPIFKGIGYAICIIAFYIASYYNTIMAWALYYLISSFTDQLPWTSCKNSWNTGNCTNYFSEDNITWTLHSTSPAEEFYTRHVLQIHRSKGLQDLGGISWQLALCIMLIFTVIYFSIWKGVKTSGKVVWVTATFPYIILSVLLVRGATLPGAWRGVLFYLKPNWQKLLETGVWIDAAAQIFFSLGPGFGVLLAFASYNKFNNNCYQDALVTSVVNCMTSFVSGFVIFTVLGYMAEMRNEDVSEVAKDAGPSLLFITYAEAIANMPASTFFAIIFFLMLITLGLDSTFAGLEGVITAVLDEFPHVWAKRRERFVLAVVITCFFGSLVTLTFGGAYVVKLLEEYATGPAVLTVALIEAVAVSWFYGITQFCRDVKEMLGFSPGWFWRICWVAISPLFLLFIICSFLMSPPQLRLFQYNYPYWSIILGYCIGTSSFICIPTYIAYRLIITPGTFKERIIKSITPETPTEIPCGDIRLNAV
Chain of 3',5'-cyclic-AMP phosphodiesterase 4B (Q07343 whole entry): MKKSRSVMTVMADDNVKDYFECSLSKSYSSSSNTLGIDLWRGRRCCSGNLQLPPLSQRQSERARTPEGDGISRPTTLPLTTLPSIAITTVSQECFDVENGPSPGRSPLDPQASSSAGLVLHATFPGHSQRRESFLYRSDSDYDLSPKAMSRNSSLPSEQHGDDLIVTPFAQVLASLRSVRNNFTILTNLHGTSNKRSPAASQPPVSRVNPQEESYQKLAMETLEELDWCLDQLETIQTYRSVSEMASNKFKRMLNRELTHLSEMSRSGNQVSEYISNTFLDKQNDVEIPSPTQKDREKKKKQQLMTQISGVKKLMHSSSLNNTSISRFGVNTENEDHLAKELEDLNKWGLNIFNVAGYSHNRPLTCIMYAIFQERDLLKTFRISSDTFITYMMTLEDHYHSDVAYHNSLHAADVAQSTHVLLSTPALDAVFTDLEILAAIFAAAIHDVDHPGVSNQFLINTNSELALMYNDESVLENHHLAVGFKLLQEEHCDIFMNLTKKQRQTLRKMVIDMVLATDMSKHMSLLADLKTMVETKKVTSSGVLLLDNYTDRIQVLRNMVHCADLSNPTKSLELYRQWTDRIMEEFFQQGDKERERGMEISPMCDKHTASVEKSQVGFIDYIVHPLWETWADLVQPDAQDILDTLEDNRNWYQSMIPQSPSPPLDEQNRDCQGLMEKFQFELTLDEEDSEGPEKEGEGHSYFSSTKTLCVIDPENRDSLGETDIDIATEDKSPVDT
T2 sequence (P23975 whole entry): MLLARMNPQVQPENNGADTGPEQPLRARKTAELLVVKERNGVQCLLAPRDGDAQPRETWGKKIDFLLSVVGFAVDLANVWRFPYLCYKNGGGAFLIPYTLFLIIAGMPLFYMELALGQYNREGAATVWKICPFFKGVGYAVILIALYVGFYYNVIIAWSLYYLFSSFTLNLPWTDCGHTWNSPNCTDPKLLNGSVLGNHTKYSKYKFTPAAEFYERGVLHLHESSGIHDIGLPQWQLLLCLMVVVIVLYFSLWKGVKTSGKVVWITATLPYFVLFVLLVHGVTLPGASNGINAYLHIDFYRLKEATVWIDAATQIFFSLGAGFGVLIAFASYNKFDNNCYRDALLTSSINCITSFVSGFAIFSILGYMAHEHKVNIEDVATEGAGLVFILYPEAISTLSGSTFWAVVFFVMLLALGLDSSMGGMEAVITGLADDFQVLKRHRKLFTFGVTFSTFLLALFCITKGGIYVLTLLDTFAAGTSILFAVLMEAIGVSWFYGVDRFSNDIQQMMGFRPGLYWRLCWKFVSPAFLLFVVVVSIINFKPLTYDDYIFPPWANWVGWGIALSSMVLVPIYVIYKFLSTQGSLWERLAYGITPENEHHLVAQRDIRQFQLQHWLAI
Chain of 3',5'-cyclic-AMP phosphodiesterase 4D (Q08499 whole entry): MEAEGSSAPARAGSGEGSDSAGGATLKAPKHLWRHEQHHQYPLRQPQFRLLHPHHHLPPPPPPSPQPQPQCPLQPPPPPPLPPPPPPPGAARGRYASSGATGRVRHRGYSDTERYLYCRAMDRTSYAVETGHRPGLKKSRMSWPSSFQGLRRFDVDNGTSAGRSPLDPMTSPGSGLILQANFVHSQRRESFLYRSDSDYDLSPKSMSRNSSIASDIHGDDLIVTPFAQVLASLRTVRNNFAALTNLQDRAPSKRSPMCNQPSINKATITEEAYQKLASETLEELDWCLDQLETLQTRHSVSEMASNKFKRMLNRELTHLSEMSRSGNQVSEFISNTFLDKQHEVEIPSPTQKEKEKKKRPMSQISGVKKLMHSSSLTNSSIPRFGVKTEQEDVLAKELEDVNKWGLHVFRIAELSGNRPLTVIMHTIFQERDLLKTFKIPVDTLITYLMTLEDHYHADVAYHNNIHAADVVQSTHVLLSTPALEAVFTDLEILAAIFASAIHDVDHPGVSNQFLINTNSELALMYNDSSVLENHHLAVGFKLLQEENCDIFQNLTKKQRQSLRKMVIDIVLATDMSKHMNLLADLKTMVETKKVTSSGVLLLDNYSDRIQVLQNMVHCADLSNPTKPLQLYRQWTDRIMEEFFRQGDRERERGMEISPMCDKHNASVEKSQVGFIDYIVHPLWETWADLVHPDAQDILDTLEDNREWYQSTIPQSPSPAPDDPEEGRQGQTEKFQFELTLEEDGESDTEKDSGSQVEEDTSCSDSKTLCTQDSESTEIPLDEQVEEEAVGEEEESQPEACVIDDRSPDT

On to `COc1ccc(C2=NNC(=O)C3CC=CCC23)cc1OC` (configuration not stated), for which the t1/2 in data set [1] amounted to 3.522 h. For the same compound, the outcome with Mus musculus [2], in the data set with Mus musculus [3], in the data set on Mus musculus [4], with Mus musculus [7], in the data set with Mus musculus [8] and in the data set on Mus musculus [9] was Active. Moreover, in the data set on Liver microsomes, the Stability result is on record as “Stable”. In addition, the inhibition constant (Ki) in [5] is over 1000 nM; in data set [6], 250 nM.
Take `CNCCC1CCC(CCc2cc(F)ccc2OC)O1` (configuration not stated): the IC50 in data set [10] is over 100000 nM.
`CNCCC(Oc1ccc(C(F)(F)F)cc1)c1ccccc1` (configuration not stated): the result in the data set with Mus musculus [11] and in the data set on Mus musculus [12] was Active. In addition, the outcome with Mus musculus [13] and in the data set with Mus musculus [14] was inactive.
Consider `COc1ccc(C2CNC(=O)C2)cc1OC1CCCC1` (configuration not stated), for which the outcome with Mus musculus [15] was Active. In addition, the result with Mus musculus [16] was inactive.
As to `COc1ccc(F)cc1CCC1CCC(CCN)O1` (configuration not stated), the outcome in the data set with Mus musculus [17] and in the data set with Mus musculus [8] was inactive.
`COc1ccc(F)cc1CCCC1CCC(CCN)O1` (configuration not stated): the result with Mus musculus [18] was inactive.
Consider `COc1ccc(F)c(CCCC2CCC(CCNCCCCCN3N=C(c4ccc(OC)c(OC)c4)[C@H]4CC=CC[C@H]4C3=O)O2)c1` (mixture of isomers), for which the inhibitory constant (Ki) in data set [19] is 5340 nM; in data set [5] it was over 1000 nM; in [6], 500 nM; in data set [21], 1.2 nM; in data set [22], 7440 nM. Also, the Stability result (in [1]; in the data set with Liver microsomes) was “Stable” each time. Besides, the IC50 in [20] is 7440 nM; in [10], 5340 nM.
As to `COc1ccc(F)cc1CCC1CCC(CCNCCCCCN2N=C(c3ccc(OC)c(OC)c3)[C@H]3CC=CC[C@H]3C2=O)O1` (mixture of isomers), the inhibition constant Ki in data set [19] was 2480 nM; in data set [23], 156 nM; in [5], over 1000 nM; in data set [6], 199 nM; in data set [21], 2 nM. Further, the t1/2 in data set [1] amounted to 2.565 h. Also, the outcome in the data set on Mus musculus [2] was inactive. Moreover, the result in the data set with Mus musculus [3], in the data set on Mus musculus [4], in the data set with Mus musculus [7] and with Mus musculus [9] was Active. Further, the half-maximal inhibitory concentration (IC50) turned out to be 3560 nM in data set [10] and 127 nM in data set [24]. For the same compound, the Stability result in the data set on Liver microsomes is “Stable”.
For the compound `COc1ccc(C2=NN(CCCCCBr)C(=O)[C@@H]3CC=CC[C@H]23)cc1OC` (racemic), the inhibition constant (Ki) in data set [19] and in data set [23] was over 100000 nM each time. In addition, the IC50 in [10] and in data set [24] was over 100000 nM each time.
